Screening data from PubChem.
Wee1 stabilizer: human Wee1 degradation inhibition, primary screen | reporter increase, % at 5 µM | P30291 | HeLa Luc-Wee1K328M stability, luciferase luminescence; 100% = proteasome inhibitor MG132 effect | AID 1321 | hit rate 1.2% among 220,000;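 active = activation above the mean of all tested compounds plus 3 SD, set per screening run, cut at about 8.8% in these data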;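 also: cells exposed to compound for 20 h before luminescence read; 0% = DMSO alone and 100% = MG132 at 30 µM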
Target sequence (P30291 whole entry K328M): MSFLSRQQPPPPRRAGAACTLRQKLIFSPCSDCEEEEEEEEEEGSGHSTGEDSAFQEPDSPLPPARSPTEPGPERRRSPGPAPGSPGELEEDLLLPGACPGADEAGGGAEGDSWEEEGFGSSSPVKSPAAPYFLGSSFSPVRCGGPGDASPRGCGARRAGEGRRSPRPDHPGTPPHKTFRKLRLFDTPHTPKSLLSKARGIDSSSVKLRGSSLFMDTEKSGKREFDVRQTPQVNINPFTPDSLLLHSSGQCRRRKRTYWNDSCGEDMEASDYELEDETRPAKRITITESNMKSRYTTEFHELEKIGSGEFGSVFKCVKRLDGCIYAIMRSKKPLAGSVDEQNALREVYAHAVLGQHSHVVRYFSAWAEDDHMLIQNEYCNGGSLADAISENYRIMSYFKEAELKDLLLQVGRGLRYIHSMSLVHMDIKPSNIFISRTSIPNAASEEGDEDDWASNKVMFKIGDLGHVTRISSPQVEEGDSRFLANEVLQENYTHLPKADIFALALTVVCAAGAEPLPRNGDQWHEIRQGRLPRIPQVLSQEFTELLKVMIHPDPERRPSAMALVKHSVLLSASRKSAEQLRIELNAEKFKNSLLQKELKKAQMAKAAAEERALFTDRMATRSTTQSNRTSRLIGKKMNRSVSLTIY
PKD1 inh: PKD1 (human) kinase inhibition; PKD1 kinase fluorescence polarization assay; hit rate 0.056% among 200,000; Q15139; inhibition, % (concentration not given with the values); in the data active = inhibition above about 50%
p97 inhibitor: human p97 ATPase inhibition; P55072; recombinant p97 ATPase, Kinase-Glo ATP luminescence, 3 h; inhibition, % at 8 µM; hit rate 0.42% among 220,000; AID 1481; in the data active = inhibition above about 15%;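 also: 0% = DMSO vehicle and 100% = wells lacking enzyme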
Arbovirus anti: blocks arbovirus infection. arbovirus infection cell-based antiviral screen. inhibition, % at 10 µM. AID 1251. hit rate 0.37% among 200,000; in the data active = inhibition above about 30%
RBBP9 inh: blocks human serine hydrolase RBBP9; hit rate 0.2% among 220,000; recombinant RBBP9, FP-Rh probe fluorescence polarization; O75884; inhibition, % at 7.94 µM;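 active = inhibition above the campaign mean of all tested compounds plus 3 SD, cut at about 14% in these data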;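 also: plate controls were DMSO wells with RBBP9 for no effect and wells lacking RBBP9 protein for full effect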
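Measured by – fluorescence polarization · Test system – RBBP9 protein · Input – 2.5 µM RBBP9 dispensing solution, before mixing · Measure – percent inhibition from mP, scaled between DMSO and no-protein wells · Benchmarks – DMSO-treated enzyme wells and wells lacking RBBP9 · Times – preincubation 30 min plus labeling 45 min at 25 °C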
DTT redox prof: compounds producing H2O2 with reducing agent – biochemical, NIH compound library profiling, artefact control for MLSCN library redox annotation, primary screen; hit rate 0.03% among 200,000; AID 878; activation, % at 10 µM; DTT-dependent redox cycling H2O2, phenol red/HRP absorbance; 100% = 100 µM peroxide control, 0% = buffer;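 active = activation of at least 50% relative to the plate's high and low controls in the primary single-dose screen; inactive = activation below 50%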;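 also: compound incubated with DTT at 0.8 mM final as the reducing agent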
Wee1 stab conf: human Wee1 degradation inhibition, confirmation. shares compounds with Wee1 stabilizer. HeLa Luc-Wee1K328M degradation, luminescence; vehicle 0%, proteasome-blocked wells 100%. activation, % at 5 µM. hit rate 4% among 1,100. AID 1410; in the data active = activation above about 8.9%
* = called active by the depositor; . = no result given. Hits are enriched below; roughly 2.2% of the tested compounds scored in any of these assays.

SMILES	Wee1 stabilizer	PKD1 inh	p97 inhibitor	Arbovirus anti	RBBP9 inh	DTT redox prof	Wee1 stab conf
C/C(=N\NC(=O)c1ccccn1)c1ccc(C(=O)O)s1	2.2	-1.4	-5.8	-1.1	-4.3	-0.2	.
CCn1c(-c2cc3c(C(F)(F)F)nn(C)c3s2)n[nH]c1=S	0.2	-5.8	0.3	-3.1	-6.6	3.9	.
C/C(=N\NC(=O)c1csc(C)c1C)c1ccc(Cl)s1	11.7*	-1.4	5.2	-2.0	-9.4	1.3	2.0
O=C(COC(=O)c1cccc(Br)c1)NCCC1=CCCCC1	5.7	4.2	-2.0	3.1	3.8	0.3	.
Cc1[nH]c2ccccc2c1C(=O)CSC(=S)N1CCN(C)CC1	2.2	.	6.9	.	-2.6	.	.
Cc1ccc(-n2cccn2)c(CN2CCC(CO)(CCc3ccccc3)CC2)c1	17.9*	0.1	-3.7	-13.0	-11.0	-2.9	-1.4
Cn1c(C(=O)Nc2ccc3c(c2)OCCO3)cc2sccc21	16.4*	-1.2	3.7	-5.0	-7.4	1.3	7.1
COc1cccc(NC(=O)Nc2cccnc2)c1	-2.0	2.0	-2.0	2.9	1.3	-0.2	.
O=C(Nc1ccc(C(=O)N2CCOCC2)cc1)c1cc(-c2cccnc2)nc2ccc(Cl)cc12	-0.3	-1.4	-1.2	0.7	-1.9	1.6	.
CCC1SC(CC)C(=O)N(CC(=O)Nc2ccc3c(c2)OCO3)C1=O (stereo unspecified)	-4.2	-3.1	-0.5	-7.5	-3.5	0.0	.
N/C(=N\OC(=O)c1ccc(=O)n(Cc2ccc(Cl)cc2)c1)c1ccccn1	11.1*	-14.0	3.6	0.7	-7.6	-0.7	0.4
O=C(Nc1cccnc1)c1sc2cccc(F)c2c1Cl	14.6*	-0.4	-1.9	3.9	-8.5	0.3	-0.7
CC(=O)NC1(C(F)(F)F)NC(=O)N(c2ccc(F)cc2)C1=O (stereo unspecified)	2.1	1.3	0.9	-0.6	4.6	0.2	.
CC1CN(Cc2c(O)ccc3c(=O)c(-c4ccccc4)coc23)CC(C)O1 (stereo unspecified)	-2.7	-0.6	-6.7	12.4	-2.4	0.2	.
CC(=O)c1cccc(NC(=O)COc2ccc(S(=O)(=O)N3CCCCC3)cc2)c1	-0.9	-0.6	-2.8	3.4	0.7	-3.6	.
COC(=O)Nc1ccc(S(=O)(=O)N2CCCC(C(=O)N3CC(C)OC(C)C3)C2)cc1 (stereo unspecified)	3.7	1.0	-0.2	5.8	-6.9	-1.9	.
CC1(C(=O)N(c2ccccc2)C(C(=O)NC2CCCC2)c2ccccn2)CC(=O)N=C2C=CC=CN21 (stereo unspecified)	2.5	-13.0	5.3	11.2	-3.0	3.5	.
CCN1C(=O)CC(N2CCN(c3ccc(C(=O)c4ccccc4)cc3)CC2)C1=O (stereo unspecified)	6.5	6.7	-3.3	5.3	-3.9	-1.0	.
COc1cccc(NC(=O)Nc2ccc3c(c2)nnn3C)c1	15.8*	-1.9	0.8	-2.2	-7.2	0.5	-0.5
Cc1ccc(CN2CCSc3ccc(C(=O)N4CCN(c5ncccn5)CC4)cc32)cc1	-0.2	-5.4	-0.1	-16.5	-4.0	0.5	.
Cc1ccc(C2NC(=O)Cc3ccccc32)cc1 (stereo unspecified)	13.5*	5.3	-1.0	1.9	-6.3	0.2	1.2
CCC(C)NCCOc1ccc(C)cc1[N+](=O)[O-] (stereo unspecified)	25.1*	9.2	1.3	3.6	-13.3	-1.7	0.4
Cc1ccsc1/C=C1/CN(C)Cc2c1nc1ccccc1c2C(=O)O	11.1*	.	8.1	.	-2.7	.	-0.7
N#C/C(=C\c1cccs1)C(=O)Nc1nccs1	1.4	3.8	5.4	-1.3	-5.8	-0.9	.
O=C1c2ccccc2NC(c2ccccc2)N1Cc1ccco1 (stereo unspecified)	14.6*	2.1	-4.0	-1.5	-9.6	-1.5	0.3
SMILES	Wee1 stabilizer	PKD1 inh	p97 inhibitor	Arbovirus anti	RBBP9 inh	DTT redox prof	Wee1 stab conf
CCCCS(=O)(=O)/C=C\C=C/S(=O)(=O)CCCC	18.7*	-4.9	8.7	-28.5	4.8	-1.6	12.1*
Oc1cccc2ccc[n+](CC(O)Cn3c4ccccc4c4ccccc43)c12 (stereo unspecified)	17.8*	-5.8	3.3	3.7	6.1	0.4	-1.4
COc1ccc(C2CC(c3ccccc3)=NN2C(=O)COC(=O)/C=C/c2ccc(O)c(OC)c2)cc1 (stereo unspecified)	-1.0	.	1.9	.	-9.1	.	.
CC1=CC(c2ccccc2)n2nnnc2N1 (stereo unspecified)	11.6*	.	1.5	.	-7.2	.	3.8
Cc1ccccc1-n1cnnc1SCC(=O)Nc1cccnc1Cl	15.1*	-1.3	-1.4	6.5	-1.2	-0.8	-0.4
CC1(C)CC(=O)C(C(c2ccncc2)C2C(=O)CC(C)(C)CC2=O)C(=O)C1	13.4*	-10.2	-2.1	.	-7.7	0.2	0.4
COCCOc1cnn(-c2cc(Oc3ccc(C)cc3)ncn2)c(=O)c1Cl	11.7*	-7.0	-4.2	5.6	-7.9	0.0	3.7
CC(C)(C)c1ccc(C(=O)Nc2ccc(F)cc2)s1	12.1*	.	-8.3	.	-13.1	.	7.1
COc1cccc(/C=N/Nc2ccc(C(=O)O)cc2)c1O	-4.4	-9.1	-22.9	-8.0	-0.8	0.9	.
Cc1ccc(-n2nnc3c(=O)n(CC(=O)N4CCOCC4)cnc32)cc1	11.8*	-9.1	7.8	-0.1	1.5	0.1	0.2
O=C(COc1ccc(Cl)cc1Cl)OCn1nnc2ccccc2c1=O	-0.9	-16.6	3.1	2.3	-4.6	0.1	.
O=C(NCCN1CCOCC1)C1CCC(=O)N1Cc1ccc(F)cc1 (stereo unspecified)	10.9*	5.0	1.6	6.0	2.1	0.5	4.7
Cc1noc(C)c1Cn1nc(C(=O)O)c2ccccc2c1=O	11.9*	4.9	-1.5	-1.0	6.2	0.0	-0.6
Cc1ccc(S(=O)(=O)CCC(=O)OCC(=O)NC(N)=O)cc1	13.6*	.	7.0	.	-0.4	.	-0.3
CCC(C)[C@H](NC(=O)OC(C)(C)C)C(=O)N/N=C/c1cccc2nccnc12 (stereo partly specified)	-1.1	-9.9	-8.6	-12.5	-14.1	-2.0	.
Clc1ccc(/C=C\c2nccc3c2[nH]c2ccccc23)cc1	11.7*	-2.6	1.9	0.6	-10.3	-0.4	0.8
CCCCNS(=O)(=O)c1ccc2nc(-c3cccnc3)cc(C(=O)NC(C)C)c2c1	18.6*	-8.9	2.8	-1.2	-11.7	0.5	-0.7
COc1cccc(NC(=O)c2cccc(C)c2[N+](=O)[O-])c1	13.9*	0.5	-0.3	-6.6	-3.2	1.0	2.5
COC(=O)c1ccc(NC(=O)CSc2nnc(C(C)NC(=O)c3ccccc3Cl)n2C)cc1 (stereo unspecified)	21.8*	-17.6	2.5	4.4	-1.2	1.5	0.0
